According to article PMC3062473 (ChemMedChem, 2010):

Legend:
[1] = Aqueous degradation study by LCMS over 96 hours; format: physicochemical; conditions: for aqueous stability (in words): up to 96 hours
[2] = Bi-directional Caco-2 permeability; format: in vitro ADME; conditions: human
How it was run: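 Contract-lab bidirectional Caco-2 permeability. Run as three separate experiments, each with two separate internal control groups.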

[3] = Plasma protein binding, equilibrium dialysis in 100% plasma; format: in vitro ADME, human; conditions: human, plasma (100%)
Microsomal stability = format: in vitro ADME, human; conditions: for microsomal CLint / half-life: human, liver microsomes; for half-life: Microsomal Stability t1/2, human liver microsomes
How it was run: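 Human microsomal stability, profiled by a contract lab alongside internal control compounds. Includes minus-NADPH and minus-compound control incubations.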

Pgp = Pgp (Homo sapiens, UniProt P08183); test: Caco-2 permeability in the presence of verapamil; format: in vitro ADME; conditions: Caco-2 control experiment with verapamil
Caspase 6 = target: T1, Caspase 6 (Homo sapiens, UniProt P55212); test: Reaction Biology caspase panel; format: biochemical
T1 sequence (P55212 24-179 limits assumed): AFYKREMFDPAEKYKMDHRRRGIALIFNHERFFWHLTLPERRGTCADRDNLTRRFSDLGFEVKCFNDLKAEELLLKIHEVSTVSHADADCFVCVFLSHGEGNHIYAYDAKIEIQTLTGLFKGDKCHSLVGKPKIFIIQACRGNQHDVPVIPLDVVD
T1 sequence (P55212 194-293 limits assumed): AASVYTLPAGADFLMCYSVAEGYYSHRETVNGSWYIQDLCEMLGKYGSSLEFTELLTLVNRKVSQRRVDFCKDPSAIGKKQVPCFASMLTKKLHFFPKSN

Caspase 7 = target: T2, Caspase 7 (Homo sapiens, UniProt P55210); test: Reaction Biology caspase panel; format: biochemical
T2 sequence (P55210 24-198 limits assumed): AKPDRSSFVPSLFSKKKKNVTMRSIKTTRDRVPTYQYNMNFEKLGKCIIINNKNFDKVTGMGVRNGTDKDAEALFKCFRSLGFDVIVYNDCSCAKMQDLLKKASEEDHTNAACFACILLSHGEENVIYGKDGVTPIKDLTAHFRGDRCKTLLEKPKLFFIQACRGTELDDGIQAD
T2 sequence (P55210 207-303 limits assumed): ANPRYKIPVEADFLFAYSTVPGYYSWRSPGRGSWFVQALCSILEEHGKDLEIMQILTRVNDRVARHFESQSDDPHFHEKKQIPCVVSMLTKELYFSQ

caspase 1 [4] = target: T3, caspase 1 (Homo sapiens, UniProt P29466); test: Caspase 1 fluorescence assay, Ac-LEHD-AMC substrate, 2 nM enzyme; format: biochemical
T3 sequence (P29466 120-297 limits assumed): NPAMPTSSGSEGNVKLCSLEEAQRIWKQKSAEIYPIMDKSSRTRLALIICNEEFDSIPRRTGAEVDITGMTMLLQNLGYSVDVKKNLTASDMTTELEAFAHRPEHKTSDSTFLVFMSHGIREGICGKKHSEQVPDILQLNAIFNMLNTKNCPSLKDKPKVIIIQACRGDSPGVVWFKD
T3 sequence (P29466 317-404 limits assumed): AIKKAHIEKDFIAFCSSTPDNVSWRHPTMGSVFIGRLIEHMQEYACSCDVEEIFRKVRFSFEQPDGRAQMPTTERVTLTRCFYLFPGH
How it was run: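 Compound added from DMSO as a 12-point duplicate titration (0.65 pM to 57.5 μM) and preincubated 15 min at RT. Then 5 μM Ac-LEHD-AMC final was added and the initial rate followed 20 min at RT (ex 340/em 450 nm). Percent inhibition was taken against median uninhibited and uncatalyzed controls, with a four-parameter Hill fit.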

caspase 1 [5] = target: T3, caspase 1; test: Reaction Biology caspase panel; format: biochemical
Caspase 3 = target: T4, Caspase 3 (Homo sapiens, UniProt P42574); test: Reaction Biology caspase panel; format: biochemical
T4 sequence (P42574 29-175 limits assumed): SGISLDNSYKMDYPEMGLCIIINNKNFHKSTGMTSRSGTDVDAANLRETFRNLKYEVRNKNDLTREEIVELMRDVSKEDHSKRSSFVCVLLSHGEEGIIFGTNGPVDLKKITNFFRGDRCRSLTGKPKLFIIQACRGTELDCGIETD
T4 sequence (P42574 176-277 limits assumed): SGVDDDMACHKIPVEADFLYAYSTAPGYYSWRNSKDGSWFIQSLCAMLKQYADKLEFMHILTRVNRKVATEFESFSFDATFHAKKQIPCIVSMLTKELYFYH

Caspase 4 = target: T5, Caspase 4 (Homo sapiens, UniProt P49662); test: Reaction Biology caspase panel; format: biochemical
T5 sequence (P49662 81-270 limits assumed): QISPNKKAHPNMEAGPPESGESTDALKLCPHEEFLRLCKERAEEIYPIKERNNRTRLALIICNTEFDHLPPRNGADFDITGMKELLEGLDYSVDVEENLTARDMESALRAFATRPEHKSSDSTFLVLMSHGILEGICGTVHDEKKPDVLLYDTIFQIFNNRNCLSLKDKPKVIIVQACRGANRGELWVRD
T5 sequence (P49662 290-377 limits assumed): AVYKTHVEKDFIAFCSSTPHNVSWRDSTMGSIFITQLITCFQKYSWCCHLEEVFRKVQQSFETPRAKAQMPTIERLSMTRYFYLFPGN

Caspase 5 = target: T6, Caspase 5 (Homo sapiens, UniProt P51878); test: Reaction Biology caspase panel; format: biochemical
T6 sequence (P51878 137-327 limits assumed): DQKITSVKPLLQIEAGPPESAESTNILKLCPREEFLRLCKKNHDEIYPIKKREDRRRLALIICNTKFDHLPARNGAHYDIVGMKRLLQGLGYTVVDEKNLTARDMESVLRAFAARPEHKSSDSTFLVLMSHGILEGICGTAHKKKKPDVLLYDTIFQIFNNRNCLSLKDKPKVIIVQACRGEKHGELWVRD
T6 sequence (P51878 347-434 limits assumed): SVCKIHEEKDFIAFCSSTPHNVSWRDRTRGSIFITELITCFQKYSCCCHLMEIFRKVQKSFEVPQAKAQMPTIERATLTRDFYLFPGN

Caspase 8 = Caspase 8 (Homo sapiens, UniProt Q14790); test: Reaction Biology caspase panel; format: biochemical
Caspase 9 = target: T7, Caspase 9 (Homo sapiens, UniProt P55211); test: Reaction Biology caspase panel; format: biochemical
T7 sequence (P55211 1-315 limits assumed): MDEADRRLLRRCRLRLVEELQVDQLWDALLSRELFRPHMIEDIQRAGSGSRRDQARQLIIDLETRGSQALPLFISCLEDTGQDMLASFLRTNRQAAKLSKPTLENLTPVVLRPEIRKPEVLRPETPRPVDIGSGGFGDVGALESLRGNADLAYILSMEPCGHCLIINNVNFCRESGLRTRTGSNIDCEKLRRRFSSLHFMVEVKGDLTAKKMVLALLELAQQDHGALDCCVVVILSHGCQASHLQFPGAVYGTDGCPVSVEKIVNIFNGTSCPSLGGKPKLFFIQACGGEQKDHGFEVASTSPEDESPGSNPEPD
T7 sequence (P55211 331-416 limits assumed): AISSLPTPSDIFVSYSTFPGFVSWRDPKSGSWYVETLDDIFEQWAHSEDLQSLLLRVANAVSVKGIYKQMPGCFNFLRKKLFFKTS

Caspase 10 = target: T8, Caspase 10 (Homo sapiens, UniProt Q92851); test: Reaction Biology caspase panel; format: biochemical
T8 sequence (Q92851 220-415 limits assumed): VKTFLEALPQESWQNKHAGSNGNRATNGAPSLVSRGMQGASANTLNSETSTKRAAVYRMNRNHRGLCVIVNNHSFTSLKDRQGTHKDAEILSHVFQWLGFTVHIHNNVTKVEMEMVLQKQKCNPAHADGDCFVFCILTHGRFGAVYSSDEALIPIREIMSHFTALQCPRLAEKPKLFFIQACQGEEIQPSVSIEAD
T8 sequence (Q92851 416-521 limits assumed): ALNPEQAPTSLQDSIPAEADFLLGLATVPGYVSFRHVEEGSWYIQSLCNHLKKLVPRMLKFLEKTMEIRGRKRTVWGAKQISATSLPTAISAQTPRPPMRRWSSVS

Caspase 14 = target: T9, Caspase 14 (Homo sapiens, UniProt P31944); test: Reaction Biology caspase panel; format: biochemical
T9 sequence (P31944 6-146 limits assumed): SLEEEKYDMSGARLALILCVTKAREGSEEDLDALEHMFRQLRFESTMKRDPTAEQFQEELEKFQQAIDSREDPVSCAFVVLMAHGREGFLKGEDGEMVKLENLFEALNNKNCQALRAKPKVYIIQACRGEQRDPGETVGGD
T9 sequence (P31944 153-242 limits assumed): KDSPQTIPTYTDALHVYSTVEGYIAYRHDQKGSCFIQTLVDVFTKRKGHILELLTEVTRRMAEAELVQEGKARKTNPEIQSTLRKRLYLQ

Chain of Caspase 8 (Q14790 217-374 limits assumed): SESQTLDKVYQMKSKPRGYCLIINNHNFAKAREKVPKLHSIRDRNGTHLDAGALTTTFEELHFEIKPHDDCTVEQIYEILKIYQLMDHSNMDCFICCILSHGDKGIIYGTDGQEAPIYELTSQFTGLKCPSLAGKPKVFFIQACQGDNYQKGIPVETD
Chain of Caspase 8 (Q14790 385-479 limits assumed): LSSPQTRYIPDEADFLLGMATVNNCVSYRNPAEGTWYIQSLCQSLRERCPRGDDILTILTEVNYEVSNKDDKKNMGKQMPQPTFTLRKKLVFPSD
Chain of Pgp (P08183 whole entry): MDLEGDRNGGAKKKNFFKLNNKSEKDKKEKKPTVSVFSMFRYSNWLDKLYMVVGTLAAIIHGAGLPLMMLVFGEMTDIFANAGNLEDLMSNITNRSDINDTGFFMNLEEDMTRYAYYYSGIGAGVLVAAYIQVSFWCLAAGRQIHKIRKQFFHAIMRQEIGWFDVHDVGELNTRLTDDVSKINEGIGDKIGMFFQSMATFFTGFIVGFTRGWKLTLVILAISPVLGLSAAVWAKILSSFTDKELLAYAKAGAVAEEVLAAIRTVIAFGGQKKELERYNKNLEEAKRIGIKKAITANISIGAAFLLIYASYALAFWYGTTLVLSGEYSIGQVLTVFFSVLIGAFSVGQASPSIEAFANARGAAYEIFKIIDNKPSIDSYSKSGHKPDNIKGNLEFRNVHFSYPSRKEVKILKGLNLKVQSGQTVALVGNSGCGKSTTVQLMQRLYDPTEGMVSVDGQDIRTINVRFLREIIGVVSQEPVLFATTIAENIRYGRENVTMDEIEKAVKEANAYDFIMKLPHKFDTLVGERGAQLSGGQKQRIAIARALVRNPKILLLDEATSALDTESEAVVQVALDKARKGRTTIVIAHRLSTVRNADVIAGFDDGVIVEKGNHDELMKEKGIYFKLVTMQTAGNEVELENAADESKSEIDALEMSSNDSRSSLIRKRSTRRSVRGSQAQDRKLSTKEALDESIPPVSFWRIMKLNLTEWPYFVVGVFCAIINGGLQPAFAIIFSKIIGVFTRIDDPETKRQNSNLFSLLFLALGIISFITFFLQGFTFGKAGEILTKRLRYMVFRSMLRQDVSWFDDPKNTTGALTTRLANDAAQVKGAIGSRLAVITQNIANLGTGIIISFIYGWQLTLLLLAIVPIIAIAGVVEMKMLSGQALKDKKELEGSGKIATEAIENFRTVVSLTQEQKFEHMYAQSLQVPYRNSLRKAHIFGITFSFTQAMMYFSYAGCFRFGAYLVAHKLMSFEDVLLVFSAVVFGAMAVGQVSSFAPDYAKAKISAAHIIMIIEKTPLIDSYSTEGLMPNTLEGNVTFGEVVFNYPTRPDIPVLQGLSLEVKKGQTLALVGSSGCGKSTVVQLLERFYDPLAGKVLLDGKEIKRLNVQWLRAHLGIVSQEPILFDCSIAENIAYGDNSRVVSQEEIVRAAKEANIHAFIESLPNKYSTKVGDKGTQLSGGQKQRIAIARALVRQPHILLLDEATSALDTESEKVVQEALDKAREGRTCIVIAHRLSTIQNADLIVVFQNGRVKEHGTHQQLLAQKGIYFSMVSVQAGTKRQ

| aqueous stability (in words) ([1]; neutral (pH 7)) | Papp A→B [2] [×10⁻⁶ cm/s] | Papp B→A [2] [×10⁻⁶ cm/s] | fraction unbound [3] | microsomal CLint (Microsomal stability) [µL/min/mg] | substrate for Pgp efflux (Pgp) | IC50 (Caspase 6) [nM] | IC50 (Caspase 7) [nM] | IC50 (caspase 1 [4]) [nM] | IC50 (caspase 1 [5]) [nM] | IC50 (Caspase 3) [nM] | IC50 (Caspase 4) [nM] | IC50 (Caspase 5) [nM] | IC50 (Caspase 8) [nM] | IC50 (Caspase 9) [nM] | IC50 (Caspase 10) [nM] | IC50 (Caspase 14) [nM] | aqueous stability (in words) ([1]; acidic (pH 2)) | aqueous stability (in words) ([1]; basic (pH 8)) | half-life (Microsomal stability) [h] | SMILES | other results |
| --- | --- | --- | --- | --- | --- | --- | --- | --- | --- | --- | --- | --- | --- | --- | --- | --- | --- | --- | --- | --- | --- |
| moderate degradation | 0.797 | 32.7 | 0.006 | 0.147 | substrates for Pgp efflux | – | – | – | – | – | – | – | – | – | – | – | – | – | – | CCO[C@@H]1OC(=O)C[C@@H]1NC(=O)[C@@H]1CCCN1C(=O)[C@@H](NC(=O)c1ccc(N)c(Cl)c1)C(C)(C)C [Compound 1, reference compound] | degradation ([1]; pH 2, after 3.5 hours): 40%; compound decomposed ([1]; water (pH 7), after 48 hours): over 50%; Microsomal Stability t1/2 (Microsomal stability; human liver microsomes, listed as VX-765): 157.2 h |
| – | – | – | – | – | – | 122 | 3.54 | – | – | – | – | – | – | – | – | – | – | – | – | CC(=O)N[C@@H](CC(=O)O)C(=O)N[C@@H](CCC(=O)O)C(=O)N[C@H](C(=O)N[C@H](C=O)CC(=O)O)C(C)C [Ac-DEVD-CHO, reference compound] | – |
| resistant to degradation | 0.13 | 0.193 | 0.243 | 9.38 | – | > 10000 | > 10000 | 20.4 | 2.58 | > 10000 | 1380 | 1300 | > 10000 | 91.5 | > 10000 | > 10000 | resistant to degradation | resistant to degradation | 2.47 | CC(C)(C)[C@H](NC(=O)c1ccc(N)c(Cl)c1)C(=O)N1CCC[C@H]1C(=O)N[C@H](C#N)Cc1nnn[nH]1 [Compound 16, (S)-1-((S)-2-(4-amino-3-chlorobenzamido)-3,3-dimethylbutanoyl)-N-((S)-1-cyano-2-(1H-tetrazol-5-yl)ethyl)pyrrolidine-2-carboxamide] | – |
| moderate to good | 0.144 | 0.06 | 0.431 | 10.3 | – | > 10000 | > 10000 | 0.316 | 0.023 | > 10000 | 13.8 | 3.6 | 25.2 | 2.17 | 89.7 | 801 | moderate to good | exceedingly stable | 2.23 | CC(C)(C)[C@H](NC(=O)c1ccc(N)c(Cl)c1)C(=O)N1CCC[C@H]1C(=O)N[C@H](C#N)CC(=O)O [Compound 4, (S)-3-((S)-1-((S)-2-(4-amino-3-chlorobenzamido)-3,3-dimethylbutanoyl)pyrrolidine-2-carboxamido)-3-cyanopropanoic acid] | Ki (caspase 1 [4]): 0.4 nM; degradation ([1]; acidic (pH 2), after 72 hours): 50%; degradation ([1]; neutral (pH 7), after 72 hours): 50% |
| exceptionally stable | 0.445 | 9.59 | 0.071 | 27.4 | substrates for Pgp efflux | > 10000 | > 10000 | 145 | 43.4 | > 10000 | > 10000 | 1570 | > 10000 | 1610 | > 10000 | > 10000 | exceptionally stable | – | 0.845 | CCOC(=O)C[C@@H](C#N)NC(=O)[C@@H]1CCCN1C(=O)[C@@H](NC(=O)c1ccc(N)c(Cl)c1)C(C)(C)C [Compound 3, (S)-ethyl 3-((S)-1-((S)-2-(4-amino-3-chlorobenzamido)-3,3-dimethylbutanoyl)pyrrolidine-2-carboxamido)-3-cyanopropanoate] | degradation (in words) ([1]; basic (pH 8), after 22 hours): fully degraded; degradation in liver microsomes without NADPH (Microsomal stability; without NADPH as a cofactor): slight degree of degradation |
